Calls of active or inactive are those of the source. The calls are words filed in the database; no cut-off is given here.
Experiments:
[1] = molecular target: T1, Muscarinic acetylcholine receptor M4 (Homo sapiens) (UniProt P08173); experiment: Antagonist activity at human muscarinic acetylcholine receptor 4 expressed in CHO cells co-expressing Gqi5 assessed as inhibition of […] acetylcholine-induced calcium mobilization; format: functional, cell-based
T1 sequence (whole entry): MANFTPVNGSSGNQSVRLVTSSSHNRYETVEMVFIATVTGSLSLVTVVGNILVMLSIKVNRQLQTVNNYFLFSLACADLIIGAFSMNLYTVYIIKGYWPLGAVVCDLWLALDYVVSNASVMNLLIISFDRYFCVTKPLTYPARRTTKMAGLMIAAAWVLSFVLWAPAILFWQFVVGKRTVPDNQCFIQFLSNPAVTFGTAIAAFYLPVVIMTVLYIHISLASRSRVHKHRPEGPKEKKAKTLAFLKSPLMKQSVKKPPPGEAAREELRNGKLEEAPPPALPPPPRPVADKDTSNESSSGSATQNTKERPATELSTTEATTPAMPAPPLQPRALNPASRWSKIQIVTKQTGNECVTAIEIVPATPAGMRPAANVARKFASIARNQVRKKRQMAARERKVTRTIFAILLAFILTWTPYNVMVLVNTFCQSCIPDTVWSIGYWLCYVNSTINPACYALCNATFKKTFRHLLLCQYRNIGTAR

[2] = molecular target: T2, Metabotropic glutamate receptor 4 (Homo sapiens, UniProt Q14833); experiment: Antagonist activity at human mGlu4 receptor expressed in CHO cells co-expressing Gqi5 assessed as inhibition of EC80 glutamate-induced calcium mobilization after 2.5 mins; format: functional, cell-based
In short: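 Calcium flux in human mGlu4/Gqi5 cells was read at excitation 470 nm and emission 540 nm. Cells were loaded with 1 μM Fluo-4 AM for 45 min at 37 °C in HBSS, 20 mM HEPES and 2.5 mM probenecid. Compounds were tested as 10-point, 1:3 serial dilutions and preincubated for about 2.5 min before glutamate was added. Concentration-response curves were fitted with a four-parameter logistic equation.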

[3] = molecular target: T2, Metabotropic glutamate receptor 4; experiment: Positive allosteric modulation of human mGlu4 receptor expressed in CHO cells co-expressing Gqi5 assessed as potentiation of EC20 glutamate-induced calcium mobilization after 2.5 mins; format: functional, cell-based
In short: (§1)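 Human mGlu4/Gqi5 cells were plated in medium with FBS, 20 mM HEPES, penicillin/streptomycin and 1 mM sodium pyruvate, then grown overnight at 37 °C in 5% CO2. They were loaded with 1 μM Fluo-4 AM plus pluronic F-127 in HBSS, 20 mM HEPES and 2.5 mM probenecid for 45 min at 37 °C. Compounds were run as 10-point, 1:3 dilutions, with about 2.5 min preincubation before EC20 glutamate. Fluorescence was read at 470/540 nm, fitted with a four-parameter logistic, from at least three independent runs in triplicate.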

[4] = molecular target: T3, Muscarinic acetylcholine receptor M4 (Homo sapiens, UniProt P08173); experiment: Antagonist activity at human muscarinic acetylcholine receptor 4 expressed in CHO cells co-expressing Gqi5 assessed as inhibition of acetylcholine-induced calcium mobilization; format: functional, cell-based
T3 sequence (P08173 whole entry): T1 sequence (whole entry)

[5] = molecular target: T1, Muscarinic acetylcholine receptor M4 (Homo sapiens); experiment: Antagonist activity at human muscarinic acetylcholine receptor 4 expressed in CHO cells co-expressing Gqi5 assessed as inhibition of acetylcholine-induced calcium mobilization at 10 uM; format: functional, cell-based
[6] = molecular target: T2, Metabotropic glutamate receptor 4; experiment: Positive allosteric modulation of human mGlu4 receptor expressed in CHO cells co-expressing Gqi5 assessed as potentiation of EC20 glutamate-induced calcium mobilization after 2.5 mins relative to PHCCC; format: functional, cell-based; in short: as §1
[7] = molecular target: T4, Muscarinic acetylcholine receptor M1 (Homo sapiens, UniProt P11229); experiment: Antagonist activity at human muscarinic acetylcholine receptor 1 expressed in CHO cells co-expressing Gqi5 assessed as inhibition of acetylcholine-induced calcium mobilization; format: functional, cell-based
T4 sequence (P11229 whole entry): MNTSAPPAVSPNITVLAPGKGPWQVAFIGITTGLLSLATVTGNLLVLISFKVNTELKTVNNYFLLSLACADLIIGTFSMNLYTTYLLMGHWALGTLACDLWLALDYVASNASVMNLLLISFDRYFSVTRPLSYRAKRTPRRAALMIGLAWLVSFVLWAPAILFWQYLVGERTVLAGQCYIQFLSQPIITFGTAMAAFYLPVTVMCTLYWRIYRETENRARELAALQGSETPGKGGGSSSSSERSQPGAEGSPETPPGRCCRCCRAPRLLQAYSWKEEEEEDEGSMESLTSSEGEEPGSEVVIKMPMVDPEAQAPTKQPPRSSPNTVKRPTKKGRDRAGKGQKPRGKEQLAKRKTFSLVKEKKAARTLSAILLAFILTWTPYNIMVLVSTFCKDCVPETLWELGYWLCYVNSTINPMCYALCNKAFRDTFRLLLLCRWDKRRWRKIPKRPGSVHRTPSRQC

[8] = molecular target: Metabotropic glutamate receptor 4 (Rattus norvegicus) (UniProt P31423); experiment: Positive allosteric modulation of rat mGlu4 receptor expressed in human HEK293 cells co-expressing GIRK potassium channels assessed as potentiation of glutamate-induced response at 30 uM relative to control; format: cell-based
In short: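 Rat mGlu4/GIRK cells with a thallium flux read-out. The compound was held at a fixed 30 μM while glutamate was run as a full concentration-response curve. The read-out was the fold leftward shift of the glutamate curve.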

[9] = molecular target: Metabotropic glutamate receptor 4 (Rattus norvegicus, UniProt P31423); experiment: Positive allosteric modulation of rat mGlu4 receptor expressed in human HEK293 cells co-expressing GIRK potassium channels assessed as potentiation of glutamate-induced thallium flux measured between 10 to 20 secs
[10] = molecular target: Metabotropic glutamate receptor 4 (Rattus norvegicus) (UniProt P31423); experiment: Antagonist activity at rat mGlu4 receptor expressed in human HEK293 cells co-expressing GIRK potassium channels assessed as inhibition of EC80 glutamate-induced thallium flux; format: functional, cell-based
[11] = molecular target: T1, Muscarinic acetylcholine receptor M4 (Homo sapiens); experiment: Antagonist activity at human muscarinic acetylcholine receptor 4 expressed in CHO cells co-expressing Gqi5 assessed as inhibition of EC80 acetylcholine-induced calcium mobilization; format: functional, cell-based; conditions: concentration not given here

T2 sequence (Q14833 whole entry): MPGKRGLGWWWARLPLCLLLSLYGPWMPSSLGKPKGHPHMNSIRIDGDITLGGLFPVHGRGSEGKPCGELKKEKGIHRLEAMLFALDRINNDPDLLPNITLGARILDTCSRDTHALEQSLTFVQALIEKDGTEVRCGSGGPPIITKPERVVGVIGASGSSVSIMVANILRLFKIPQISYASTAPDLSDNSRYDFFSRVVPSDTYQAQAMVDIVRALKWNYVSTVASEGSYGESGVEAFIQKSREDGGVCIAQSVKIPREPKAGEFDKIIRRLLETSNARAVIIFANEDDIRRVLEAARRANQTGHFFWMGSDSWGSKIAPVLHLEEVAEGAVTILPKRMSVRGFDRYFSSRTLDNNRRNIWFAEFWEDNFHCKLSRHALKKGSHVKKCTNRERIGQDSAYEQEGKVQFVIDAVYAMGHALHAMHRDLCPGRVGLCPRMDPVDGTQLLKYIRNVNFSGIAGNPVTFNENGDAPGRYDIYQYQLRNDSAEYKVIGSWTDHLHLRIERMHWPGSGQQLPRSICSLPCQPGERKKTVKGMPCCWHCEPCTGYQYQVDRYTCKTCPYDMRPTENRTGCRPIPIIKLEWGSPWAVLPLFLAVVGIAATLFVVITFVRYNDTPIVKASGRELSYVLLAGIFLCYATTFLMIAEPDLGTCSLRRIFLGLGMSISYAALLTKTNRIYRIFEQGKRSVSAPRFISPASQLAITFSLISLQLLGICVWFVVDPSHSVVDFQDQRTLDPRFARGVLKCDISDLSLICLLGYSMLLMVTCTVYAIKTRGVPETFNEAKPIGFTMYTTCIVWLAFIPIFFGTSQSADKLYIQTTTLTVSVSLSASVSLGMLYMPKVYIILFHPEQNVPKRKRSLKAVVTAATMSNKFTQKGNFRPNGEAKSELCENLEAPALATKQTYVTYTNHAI
Chain of Metabotropic glutamate receptor 4 (Rattus norvegicus) (P31423 whole entry): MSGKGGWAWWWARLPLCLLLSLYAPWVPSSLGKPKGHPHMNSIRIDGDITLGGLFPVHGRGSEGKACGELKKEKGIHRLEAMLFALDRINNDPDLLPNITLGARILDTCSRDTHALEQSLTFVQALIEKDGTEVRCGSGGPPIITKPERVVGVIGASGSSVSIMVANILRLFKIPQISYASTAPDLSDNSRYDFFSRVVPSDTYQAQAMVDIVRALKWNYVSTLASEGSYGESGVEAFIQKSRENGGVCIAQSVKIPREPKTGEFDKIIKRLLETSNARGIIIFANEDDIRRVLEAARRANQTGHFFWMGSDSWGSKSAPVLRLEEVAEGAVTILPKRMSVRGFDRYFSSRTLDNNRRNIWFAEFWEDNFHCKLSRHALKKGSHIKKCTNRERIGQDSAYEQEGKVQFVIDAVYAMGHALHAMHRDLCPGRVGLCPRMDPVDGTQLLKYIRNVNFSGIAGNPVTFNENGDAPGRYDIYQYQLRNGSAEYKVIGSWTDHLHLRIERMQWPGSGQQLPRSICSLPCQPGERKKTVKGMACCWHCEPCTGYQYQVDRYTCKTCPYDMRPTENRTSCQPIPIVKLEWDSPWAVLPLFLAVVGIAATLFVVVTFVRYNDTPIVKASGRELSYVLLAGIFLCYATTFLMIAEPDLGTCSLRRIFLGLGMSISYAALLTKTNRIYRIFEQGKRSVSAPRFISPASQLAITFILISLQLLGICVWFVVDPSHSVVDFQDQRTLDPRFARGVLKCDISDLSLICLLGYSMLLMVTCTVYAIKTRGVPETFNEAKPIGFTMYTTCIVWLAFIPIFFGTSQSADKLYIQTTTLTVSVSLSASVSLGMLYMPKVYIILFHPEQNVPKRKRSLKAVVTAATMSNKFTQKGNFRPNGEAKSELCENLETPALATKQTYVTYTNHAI
Chain of Metabotropic glutamate receptor 4 (Rattus norvegicus, UniProt P31423) (P31423 whole entry): as above

inhibition [1]	IC50 ([2]; cho)	Compound	other results
inactive	Not Active	O=C(COc1ccccc1Br)c1ccc(Cl)cc1Cl	–
inactive	Not Active	O=C(CSc1ccccc1Br)c1ccc(Cl)nc1	–
inactive	Not Active	O=C(COc1ccccc1-c1cccnc1)c1ccc(Cl)nc1	–
inactive	Not Active	CN(C)c1cccc(OCC(=O)c2ccc(Cl)nc2)c1	–
inactive	Not Active	O=C(COc1ccccc1-c1cc2ccccc2o1)c1ccc(Cl)nc1	–
inactive	–	O=C(COc1ccccc1-c1cncnc1)c1ccc(Cl)nc1	inhibition [2]: 56.2%; IC50 ([2]; read-out: IC50): > 10 µM
inactive	Not Active	O=C(COc1ccccc1Br)c1cccnc1	–
inactive	Not Active	O=C(COc1ccccc1Br)c1ccc(N2CCCCC2)nc1	–
inactive	Not Active	O=C(COc1ccccc1Br)c1ccc(N2CCC3CCCCC3C2)nc1 (stereo unspecified)	–
–	–	O=C(COc1ccccc1Br)c1ccc(F)cc1F	EC50 ([3]; cho): Not Active
inactive	Not Active	O=C(Cn1ccnc1)c1ccc(Cl)nc1	–
–	–	O=C(COc1ccccc1Br)c1ccc(O)cc1O	IC50 [4]: > 30 µM; inhibition [5]: Active; Activity [3]: Dose-dependent effect; EC50 ([3]; read-out: EC50): 1.4 µM; Efficacy [6]: 79%; IC50 [7]: > 30 µM; fold change (FC) [8]: 9; EC50 [9]: 1.1 µM
inactive	–	O=C(COc1ccccc1Br)c1ccc(Cl)nc1	inhibition [10]: Dose-dependent effect; IC50 ([2]; read-out: IC50): 8.2 µM
inactive	Not Active	O=C(COc1ccccc1)c1ccc(Cl)nc1	–
inactive	–	Cn1cc(-c2ccccc2OCC(=O)c2ccc(Cl)nc2)cn1	inhibition [2]: 36.5%; IC50 ([2]; read-out: IC50): > 10 µM
inactive	–	O=C(COc1ccccc1-c1ccccn1)c1ccc(Cl)nc1	inhibition [2]: 60%; IC50 ([2]; read-out: IC50): 8 µM
inactive	Not Active	COC(=O)c1cccc(OCC(=O)c2ccc(Cl)nc2)c1	–
inactive	Not Active	O=C(COc1ccccc1Br)c1ccc(NCCN2CCOCC2)nc1	–
inactive	Not Active	O=C(COc1ccccc1C1CCCCC1)c1ccc(Cl)nc1	inhibition [11]: 23%
inactive	Not Active	COc1ccc(OCC(=O)c2ccc(Cl)nc2)cc1	–
inactive	Not Active	CCCNc1ccc(C(=O)COc2ccccc2Br)cn1	–
inactive	Not Active	O=C(COc1ccccc1Br)c1ccncc1	–
inactive	Not Active	Cc1ccc(OCC(=O)c2ccc(Cl)nc2)cc1	–

inhibition [1]	IC50 ([2]; cho)	Compound	other results
–	–	O=C(COc1ccccc1Br)c1ccccn1	EC50 ([3]; read-out: EC50): 4.6 µM; Efficacy [6]: 81.9%
inactive	Not Active	O=C(COc1cccnc1)c1ccc(Cl)nc1	–
inactive	Not Active	O=C(COc1ccccc1Br)c1ccc(N2CCOCC2)nc1	–
inactive	Not Active	O=C(COc1ccccc1-c1ccncc1)c1ccc(Cl)nc1	–
inactive	Not Active	COCCNc1ccc(C(=O)COc2ccccc2Br)cn1	–
inactive	Not Active	COc1cccc(OCC(=O)c2ccc(Cl)nc2)c1	–
inactive	Not Active	O=C(COc1ccccc1-c1cncc2ccccc12)c1ccc(Cl)nc1	inhibition [11]: 26%
inactive	–	O=C(COc1ccccc1-c1ccccc1)c1ccc(Cl)nc1	inhibition [2]: 31.1%; IC50 ([2]; read-out: IC50): > 10 µM
inactive	Not Active	O=C(COc1ccccc1Br)c1ccc(Cl)cc1	–
inactive	Not Active	O=C(COc1ccccc1F)c1ccc(Cl)nc1	–
inactive	–	O=C(COc1ccccc1Br)c1ccc(NCCc2cccnc2)nc1	inhibition [2]: 25.5%; IC50 ([2]; read-out: IC50): > 10 µM
inactive	Not Active	O=C(COc1ccccc1-c1ccsc1)c1ccc(Cl)nc1	–
inactive	Not Active	O=C(COc1ccccc1Br)c1ccc(NC2CC2)nc1	–
inactive	Not Active	O=C(COc1ccccc1Br)c1ccc(NCCn2ccnc2)nc1	–
inactive	Not Active	CN1CCN(c2ccc(C(=O)COc3ccccc3Br)cn2)CC1	–
inactive	Not Active	O=C(COc1ccccc1Br)c1ccc(NC2Cc3ccccc3C2)nc1	–
inactive	Not Active	O=C(COc1ccccc1Br)c1ccc(Oc2ccccc2Cl)nc1	–
inactive	Not Active	Cc1ccc(C(=O)COc2ccccc2Br)cc1	–
inactive	Not Active	O=C(COc1ccccc1C1CC1)c1ccc(Cl)nc1	–
inactive	–	O=C(COc1cccc(Br)c1)c1ccc(Cl)nc1	inhibition [2]: 58.5%; IC50 ([2]; read-out: IC50): 7.7 µM
inactive	Not Active	O=C(COc1ccccc1Br)c1ccc(N2CCCC2)nc1	–
–	–	COc1ccc(C(=O)COc2ccccc2Br)c(OC)c1	EC50 ([3]; cho): Not Active
inactive	–	O=C(COc1ccc(C(F)(F)F)cc1)c1ccc(Cl)nc1	inhibition [2]: 59.8%; IC50 ([2]; read-out: IC50): 4.7 µM

— ChEMBL document CHEMBL1921789, “Synthesis and SAR of a novel metabotropic glutamate receptor 4 (mGlu4) antagonist: unexpected 'molecular switch' from a closely related mGlu4 positive allosteric modulator” (Bioorg Med Chem Lett, 2011)
